Assay [1] deals with T1, Adenosine receptor A1 (Homo sapiens, UniProt P30542).
T1 sequence (P30542 whole entry): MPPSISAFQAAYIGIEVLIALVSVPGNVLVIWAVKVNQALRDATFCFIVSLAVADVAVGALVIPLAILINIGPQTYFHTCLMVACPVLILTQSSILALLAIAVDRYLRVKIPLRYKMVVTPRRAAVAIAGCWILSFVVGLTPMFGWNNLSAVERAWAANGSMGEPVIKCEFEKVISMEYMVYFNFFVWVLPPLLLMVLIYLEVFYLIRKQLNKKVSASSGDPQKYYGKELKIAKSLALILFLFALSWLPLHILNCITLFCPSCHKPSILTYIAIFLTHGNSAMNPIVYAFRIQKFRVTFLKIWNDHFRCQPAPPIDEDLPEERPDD
The assay can be described thus: Displacement of [3H]DPCPX from human Adenosine A1 receptor expressed in CHO cells; range 512-698. The format is cell-based. A digest of the protocol:
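Competition binding on membranes of CHO cells stably expressing human A1 receptor, resuspended in 50 mM Tris HCl pH 7.4. Incubation 120 min at 25 °C with 1 nM [3H]DPCPX, 50 µg protein per assay and at least six to eight test concentrations. CHA defined nonspecific binding. Bound ligand separated on glass-fibre filters and counted; n = 3-6.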

Assay [2] deals with T2, Adenosine receptor A2a (Homo sapiens, UniProt P29274). The assay can be described thus: Displacement of [3H]SCH-58261 from human Adenosine A2A receptor expressed in HEK293 cells; range 83-120. It counts as cell-based. For orientation: In a radioligand displacement assay an active substance lowers the binding of a labelled ligand.
T2 sequence (P29274 whole entry): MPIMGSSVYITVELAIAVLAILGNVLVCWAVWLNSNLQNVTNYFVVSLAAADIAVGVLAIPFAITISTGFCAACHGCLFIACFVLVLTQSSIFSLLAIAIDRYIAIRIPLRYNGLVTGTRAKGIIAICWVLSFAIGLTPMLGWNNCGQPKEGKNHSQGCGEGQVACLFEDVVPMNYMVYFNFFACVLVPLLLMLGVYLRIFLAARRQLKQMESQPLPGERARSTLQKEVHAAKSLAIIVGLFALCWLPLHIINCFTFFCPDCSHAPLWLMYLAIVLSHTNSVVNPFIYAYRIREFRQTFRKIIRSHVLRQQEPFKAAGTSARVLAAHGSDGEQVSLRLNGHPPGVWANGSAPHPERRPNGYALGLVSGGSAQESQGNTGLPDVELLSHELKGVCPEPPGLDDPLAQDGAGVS
Assay [3] concerns the target T3, Adenosine receptor A3 (Homo sapiens, UniProt P0DMS8).
T3 sequence (P0DMS8 whole entry): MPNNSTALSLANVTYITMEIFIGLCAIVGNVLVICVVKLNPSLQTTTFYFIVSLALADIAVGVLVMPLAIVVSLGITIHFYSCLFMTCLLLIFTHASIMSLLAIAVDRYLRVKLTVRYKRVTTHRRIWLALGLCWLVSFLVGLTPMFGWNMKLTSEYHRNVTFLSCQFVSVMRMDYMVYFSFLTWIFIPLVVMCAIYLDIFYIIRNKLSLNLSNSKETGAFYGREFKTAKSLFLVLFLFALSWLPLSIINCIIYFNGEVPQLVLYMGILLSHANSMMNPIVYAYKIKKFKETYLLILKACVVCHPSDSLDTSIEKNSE
The assay can be described thus: Inhibition of IB-MECA agonist-mediated cAMP production in CHO cell membranes expressing human Adenosine A3 receptor; range 2.7-6.6. The format is functional, cell-based. A digest of the protocol: (§1)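 Human A3-CHO membranes (in 50 mM Tris HCl, 10 mM MgCl2, 1 mM EDTA, pH 7.4) were preincubated for 10 min at 37 °C with 5 µM GTP, 0.5 mM Ro 20-1724 and 2.0 IU/mL adenosine deaminase. IB-MECA (100 nM) or antagonist was then added with 1 mM ATP and forskolin for 10 min. The reaction was stopped by 2 min boiling. cAMP was measured by [3H]cAMP competitive protein binding using beef adrenal binding protein, 150 min at 4 °C.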
On the technique in general: cAMP levels reflect the balance of adenylyl cyclase and phosphodiesterase activity.

For assay [4], the target named is T3, Adenosine receptor A3. The assay can be described thus: Displacement of [3H]MRE3008-F20 from human Adenosine A3 receptor expressed in HEK cells; range 0.39-0.54. The format is cell-based, HEK293.
Assay [5] addresses Adenosine receptors; A2b & A3 (Homo sapiens) (UniProt P29275+P0DMS8). The assay can be described thus: Selectivity ratio (h2B/hA3). The format is protein assay.
The target of assay [6] is Adenosine receptors; A1 & A3 (Homo sapiens) (UniProt P30542+P0DMS8). The assay can be described thus: Selectivity ratio (hA1/hA3). The format is protein assay.
Assay [7] deals with T4, Adenosine receptor A2b (Homo sapiens, UniProt P29275).
T4 sequence (P29275 whole entry): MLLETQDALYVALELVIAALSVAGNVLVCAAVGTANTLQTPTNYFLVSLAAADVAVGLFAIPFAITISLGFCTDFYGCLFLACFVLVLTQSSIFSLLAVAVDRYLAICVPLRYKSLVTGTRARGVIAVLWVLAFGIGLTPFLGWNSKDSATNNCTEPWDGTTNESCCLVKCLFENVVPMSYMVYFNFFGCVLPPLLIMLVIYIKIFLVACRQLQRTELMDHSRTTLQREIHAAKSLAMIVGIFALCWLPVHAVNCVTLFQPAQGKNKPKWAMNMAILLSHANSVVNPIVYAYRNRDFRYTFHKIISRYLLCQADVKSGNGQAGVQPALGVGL
The assay can be described thus: Displacement of [3H]DPCPX from human Adenosine A2B receptor expressed in HEK293 cells; range 152-216. The format is cell-based. In short, it runs like this: (§2)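 Competition binding on membranes of HEK-293 cells carrying recombinant human A2B receptor. Incubation 60 min at 25 °C in 50 mM Tris HCl pH 7.4 with 10 mM MgCl2, 1 mM EDTA, 0.1 mM benzamidine and 2 IU/mL adenosine deaminase. Radioligand 40 nM [3H]DPCPX, at least six to eight test concentrations. NECA defined nonspecific binding. Bound ligand separated on glass-fibre filters and counted; n = 3-6.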

Assay [8] has as its target T3, Adenosine receptor A3. The assay can be described thus: Inhibition of IB-MECA agonist-mediated cAMP production in CHO cell membranes expressing human Adenosine A3 receptor; range 5.5-10.9. The format is functional, cell-based. A digest of the protocol: as §1
The target of assay [9] is T3, Adenosine receptor A3. The assay can be described thus: Displacement of [3H]MRE3008-F20 from human Adenosine A3 receptor expressed in HEK cells; range 0.71-0.91. The format is cell-based, HEK293.
Assay [10] has as its target T2, Adenosine receptor A2a. The assay can be described thus: Displacement of [3H]SCH-58261 from human Adenosine A2A receptor expressed in HEK293 cells; range 140-186. It counts as cell-based.
The target in assay [11] is T4, Adenosine receptor A2b. The assay can be described thus: Displacement of [3H]DPCPX from human Adenosine A2B receptor expressed in HEK293 cells; range 213-296. The format is cell-based. In short, it runs like this: as §2
The target of assay [12] is T1, Adenosine receptor A1. The assay can be described thus: Displacement of [3H]DPCPX from human Adenosine A1 receptor expressed in CHO cells; range 406-616. It counts as cell-based.
Assay [13] concerns the target T4, Adenosine receptor A2b. The assay can be described thus: Displacement of [3H]DPCPX from human Adenosine A2B receptor expressed in HEK293 cells; range 115-161. It counts as cell-based. In short, it runs like this: (§3)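 HEK-293 membranes expressing the human receptor were incubated 60 min at 25 °C. Six to eight test concentrations were used. Nonspecific binding was set with NECA. n = 3-6.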

Assay [14] addresses T1, Adenosine receptor A1. The assay can be described thus: Displacement of [3H]DPCPX from human Adenosine A1 receptor expressed in CHO cells; range 330-478. The format is cell-based. In short, it runs like this: (§4)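 Human recombinant A1 receptor in CHO cell membranes, resuspended in 50 mM Tris HCl pH 7.4. Displacement run 120 min at 25 °C with 1 nM [3H]DPCPX, 50 µg protein per assay, and at least six to eight test concentrations. Nonspecific binding defined with CHA. Bound and free separated on glass-fiber filters; filter radioactivity counted. n = 3-6.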

The target of assay [15] is T2, Adenosine receptor A2a. The assay can be described thus: Displacement of [3H]SCH-58261 from human Adenosine A2A receptor expressed in HEK293 cells; range 24-48. The format is cell-based.
Assay [16] deals with T3, Adenosine receptor A3. The assay can be described thus: biochemical.
Assay [17] has as its target T4, Adenosine receptor A2b. The assay can be described thus: Displacement of [3H]DPCPX from human Adenosine A2B receptor expressed in HEK293 cells; range 178-310. It counts as cell-based. A digest of the protocol:
as §3

Assay [18] has as its target T1, Adenosine receptor A1. The assay can be described thus: Displacement of [3H]DPCPX from human Adenosine A1 receptor expressed in CHO cells; range 346-586. It counts as cell-based. A digest of the protocol:
as §4

In assay [19] the target is T2, Adenosine receptor A2a. The assay can be described thus: Displacement of [3H]SCH-58261 from human Adenosine A2A receptor expressed in HEK293 cells; range 51-55. It counts as cell-based.
For assay [20], the target named is T3, Adenosine receptor A3. The assay can be described thus: biochemical. The source holds these as a separate data set.
Assay [21] addresses T4, Adenosine receptor A2b. The assay can be described thus: Displacement of [3H]DPCPX from human Adenosine A2B receptor expressed in HEK293 cells; range 65-94. The format is cell-based. In short, it runs like this: as §2
Assay [22] concerns the target T1, Adenosine receptor A1. The assay can be described thus: Displacement of [3H]DPCPX from human Adenosine A1 receptor expressed in CHO cells; range 245-319. It counts as cell-based.
Assay [23] concerns the target T3, Adenosine receptor A3. The assay can be described thus: Displacement of [3H]MRE3008-F20 binding at human Adenosine A3 receptor expressed in HEK cells; range 0.76-0.98. The format is cell-based, HEK293.

As usually defined, the Ki is a measure of affinity in units of concentration, obtained from inhibition or displacement. Low readings indicate higher affinity, high ones lower affinity. The term IC50 denotes the concentration at which inhibition is half-maximal. The low end stands for inhibition by little substance, the high end for a need for much substance. As for `Cn1cc2c(nc(NC(=O)Nc3ccc(Br)cc3)n3nc(-c4ccco4)nc23)n1`, the Ki at Adenosine receptor A1 [1] worked out at 600 nM; on Adenosine receptor A2a [2], 100 nM; at Adenosine receptor A3 [4], 0.46 nM; at Adenosine receptor A2b [7], 181 nM. The same compound showed an IC50 at Adenosine receptor A3 [3] of 4.2 nM. The Ratio was found to be 393 in [5] and 1300 in assay [6].
`COc1cccc(NC(=O)Nc2nc3nn(C)cc3c3nc(-c4ccco4)nn23)c1` gave an IC50 on Adenosine receptor A3 [8] of 7.8 nM. Further, the Ki at Adenosine receptor A3 [9] came to 0.8 nM; on Adenosine receptor A2a [10], 160 nM; at Adenosine receptor A2b [11], 251 nM; on Adenosine receptor A1 [12], 500 nM. Moreover, the figures for the Ratio in assay [5] and in [6] were 313 and 625, respectively.
Turning to `CCCn1cc2c(nc(NC(=O)Nc3ccc(C(F)(F)F)cc3)n3nc(-c4ccco4)nc23)n1`, the Ki on Adenosine receptor A2b [13] came to 136 nM; at Adenosine receptor A1 [14], 400 nM; at Adenosine receptor A2a [15], 34 nM; on Adenosine receptor A3 [16], 0.51 nM. Moreover, the Ratio in assay [5] came out at 267; in assay [6], 784.
For the compound `CCn1cc2c(nc(NC(=O)Nc3ccc(C(F)(F)F)cc3)n3nc(-c4ccco4)nc23)n1`, the inhibition constant (Ki) at Adenosine receptor A2b [17] is 235 nM; on Adenosine receptor A1 [18] it was 450 nM; on Adenosine receptor A2a [19], 53 nM; at Adenosine receptor A3 [20] it was 0.97 nM. Besides, the Ratio came out at 242 in assay [5] and 464 in assay [6].
Regarding `CCCCn1cc2c(nc(NC(=O)Nc3ccccc3Cl)n3nc(-c4ccco4)nc23)n1`, the Ki was found to be 78 nM on Adenosine receptor A2b [21], 100 nM on Adenosine receptor A2a [2], 280 nM on Adenosine receptor A1 [22] and 0.86 nM on Adenosine receptor A3 [23]. The results for the Ratio in assay [5] and in [6] were 91 and 326, respectively.

(Values after ChEMBL document CHEMBL1136016, “Synthesis, biological activity, and molecular modeling investigation of new pyrazolo[4,3-e]-1,2,4-triazolo[1,5-c]pyrimidine derivatives as human A(3) adenosine receptor antagonists” (J Med Chem, 2002).)
